# The array DNA melting data of Ke et al. (doi:10.1101/2024.01.08.574731)
# Columns and labels:
# [1] = melting temperature; fluorescence melt of hairpins on a sequencing array, two-state fit, raised by 9.35 °C to match UV melts; settings: sodium 0.088 M
# How it was run: (§1)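 Melting temperature and folding enthalpy were derived from bootstrapped two-state fits. The fitted temperatures were raised by 9.35 °C to agree with UV melts, and four replicates were combined by inverse variance. The underlying data were Cy3 fluorescence images of library hairpins, with annealed Cy3 and quencher oligos, on a sequenced MiSeq flow cell in 50 mM Na-HEPES pH 8.0, 25 mM NaCl, taken in 2.5 °C steps up to 60 °C, normalised to pre-quench Cy3 and to control constructs.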
# [2] = folding enthalpy; higher = less favourable; fluorescence melt of hairpins on a sequencing array, two-state fit; settings: sodium 0.088 M
# How it was run: as §1
Sequence,Tm [1],folding enthalpy [2]
GGGGGAGGAAACTTCCCC ((((.((....)).)))),54.4 °C,-47.8 kcal/mol
GTGTTCGCGAAAGCGCAC (((..(((....)))))),45.2 °C,-18.1 kcal/mol
GATCCCAAATGGGATC ((((((....)))))),57.7 °C,-36.4 kcal/mol
GGTCCGCCGAAAGGCACC (((..(((....)))))),28.3 °C,-8.71 kcal/mol
GCTCAGGCGAAAGCCAGC (((..(((....)))))),42.8 °C,-12.6 kcal/mol
GCCGTAGGAAACTGTGGC (((..((....))..))),43.3 °C,-11.4 kcal/mol
GATCGATCGTCGATC ((((((...)))))),51.7 °C,-28.7 kcal/mol
CGTTCCGGAAACGGGACG (((.(((....))).))),57.6 °C,-42.9 kcal/mol
GATCGAACTCTCGATC ((((((....)))))),49.7 °C,-35.6 kcal/mol
GATCAGTAAGCTGATC ((((((....)))))),52.3 °C,-41.3 kcal/mol
GCCAGGCGAAAGCGCGGC (((..((....))..))),59.6 °C,-18.6 kcal/mol
GATCCGTGACCGGATC ((((((....)))))),56 °C,-44.1 kcal/mol
GCCAACGAAAGTTACGGC ((((((....)))..))),41.3 °C,-26.1 kcal/mol
CGTTGCGGAAACGCCACG (((.(((....))).))),49.5 °C,-29.8 kcal/mol
GATCCTGCCGAGGATC ((((((....)))))),53 °C,-32.1 kcal/mol
GGACTCGAAAGAGACTCC ((((((....)))..))),36 °C,-11.6 kcal/mol
GCTCAGCGAAAGCCGAGC ((((.((....)).)))),63.5 °C,-28.1 kcal/mol
GATCGTAACCACGATC ((((((....)))))),54.8 °C,-35.8 kcal/mol
GAAGGTGGAAACACCCTC ((.((((....)))).)),33.8 °C,-12.1 kcal/mol
GTGAGCGAAAGCTTCAC ((((((....))).))),50.9 °C,-19.1 kcal/mol
GAGGGTGGAAACACCCTC (((((((....))))))),68.7 °C,-35 kcal/mol
GATCGCAACTGCGATC ((((((....)))))),69.2 °C,-33.8 kcal/mol
GATCTTTGTAAAGATC ((((((....)))))),47.5 °C,-34.3 kcal/mol
GGACACGAAAGTGAATCC ((((((....)))..))),32.9 °C,-15.9 kcal/mol

Sequence,Tm [1],folding enthalpy [2]
GCGTATGGAAACATGTGC ((..(((....)))..)),38.8 °C,-11.6 kcal/mol
GGATGCGAAAGCAGCTCC ((((((....)))..))),47.5 °C,-11.3 kcal/mol
GCGACCTTTCGC ((((....)))),47 °C,-21.4 kcal/mol
GCACAGCGAAAGCCGCGC ((.(.((....)).).)),46.5 °C,-20.3 kcal/mol
GCACCCGAAAGGGTATGC ((((((....)))..))),48.3 °C,-13.9 kcal/mol
GACCAAGAAATTGGTC ((((((....)))))),54.4 °C,-25.9 kcal/mol
GAAACCGGAAACGGTTTC (((((((....))))))),65.7 °C,-39 kcal/mol
GCAACGCGAAAGCTATGC (((..((....))..))),36.8 °C,-11.6 kcal/mol
GCGAGTTTTCGC ((((....)))),53.3 °C,-16.5 kcal/mol
GCGCCGCGAAAGCACCGC (((..((....))..))),46.2 °C,-16.7 kcal/mol
GATCTTCGCAAGATC ((((((...)))))),45.4 °C,-33.7 kcal/mol
GATCTGAGCGCAGATC ((((((....)))))),48.5 °C,-24.7 kcal/mol
GCAGCCGAAAGGCAGTGC ((((((....)))..))),50.6 °C,-17.4 kcal/mol
GTAGCTGGAAACGGCTAC (((((.(....).))))),52.5 °C,-40.8 kcal/mol
GGCTACGAAAGTAAGCC ((((((....))).))),58.4 °C,-36.3 kcal/mol
GCTGGAGAAATCCAGC ((((((....)))))),62.9 °C,-35.9 kcal/mol
GCGGATACCGC ((((...)))),57.1 °C,-25.8 kcal/mol
GGTGACGAAAGTCCTACC ((((((....)))..))),33.5 °C,-13.8 kcal/mol
GATCTTTCCAAAGATC ((((((....)))))),47.3 °C,-32.9 kcal/mol
GCGTACAAACGC ((((....)))),51.1 °C,-21.5 kcal/mol
GCCGTGCGAAAGCCTGGC (((..((....))..))),56.2 °C,-20.4 kcal/mol
GTACAGTCGAAAGACTAC (((..(((....)))))),29.7 °C,-10.2 kcal/mol
GACGGTGGAAACACCACC (..((((....))))..),35.2 °C,-11.1 kcal/mol
GTTAGGCGAAAGCCGAAC (((.(((....))).))),55.9 °C,-19.6 kcal/mol

Sequence,Tm [1],folding enthalpy [2]
GAACACGGAAACGTGTCC (.(((((....))))).),45.2 °C,-11.2 kcal/mol
GCCTAGCGAAAGCTTAGC ((..(((....)))..)),36.8 °C,-12.6 kcal/mol
GCCCAGCGAAAGCAGAGC ((.(.((....)).).)),41.2 °C,-10.9 kcal/mol
GGGACCGCGAAAGCGCCC (((..(((....)))))),39.2 °C,-12.5 kcal/mol
GGCTACGAAAGTACTGCC ((((((....)))..))),39.6 °C,-22.7 kcal/mol
GGTCCCGAAAGGGTTACC ((((((....)))..))),39.6 °C,-15.4 kcal/mol
GTGCCGGCGAAAGCCCAC (((..(((....)))))),59.9 °C,-6.81 kcal/mol
GTGAGCGAAAGCTCGCAC ((((((....)))..))),55.1 °C,-11.7 kcal/mol
GCACTGCGAAAGCCGGGC ((.(.((....)).).)),57.1 °C,-22.7 kcal/mol
GCAAGCTCGAAAGAGTGC (((..(((....)))))),36.9 °C,-16.9 kcal/mol
GCGACAACTCGC ((((....)))),41.7 °C,-21.2 kcal/mol
GATCTCGTGAGAGATC ((((((....)))))),66.9 °C,-31 kcal/mol
GCCTGGGCGAAAGCCGGC (((..(((....)))))),55.2 °C,-23.7 kcal/mol
GATCGGTAGACCGATC ((((((....)))))),57 °C,-41.1 kcal/mol
GATCATGCCATGATC ((((((...)))))),50.9 °C,-40 kcal/mol
CGATGCGGAAACGCCTCG (((.(((....))).))),48.1 °C,-40.4 kcal/mol
GCCCACGCGAAAGCGGGC (((..(((....)))))),61.8 °C,-11.9 kcal/mol
GCGGCTGTCCGC ((((....)))),57.9 °C,-28.3 kcal/mol
GCTTTGCGAAAGCAAGGC ((.((((....)))).)),62.1 °C,-21.3 kcal/mol
GTATGTGGAAACACGTAC (((.(((....))).))),47.1 °C,-29.3 kcal/mol
GATCGAACCATCGATC ((((((....)))))),50.4 °C,-41.6 kcal/mol
GCGGGGCGAAAGCCAGGC ((..(((....)))..)),59.1 °C,-17.5 kcal/mol
GTCCCAGGAAACCAGGAC ((((..(....)..)))),35.6 °C,-21.2 kcal/mol
GTGAGCGAAAGCTACCAC ((((((....)))..))),35.9 °C,-10.5 kcal/mol

Sequence,Tm [1],folding enthalpy [2]
GCTGAGGGAAACCTCGGC ((.((((....)))).)),56.8 °C,-39.9 kcal/mol
GATCCGTTTACGGATC ((((((....)))))),68.1 °C,-39.3 kcal/mol
GCAGCCGGAAACAGCTGC (((((.(....).))))),55.7 °C,-40.9 kcal/mol
GCAACAGGAAACTGTTAC (.(((((....))))).),34 °C,-16.7 kcal/mol
GCGACGACGAAAGTCCGC (((..(((....)))))),51.4 °C,-24.7 kcal/mol
GCGGCAGCGAAAGCTCGC (((..(((....)))))),51.5 °C,-11.7 kcal/mol
GCGCACGGAAACGTGTGC ((.((((....)))).)),67.7 °C,-41 kcal/mol
GTGCTCGGAAACAAGCAC (((((.(....).))))),46.2 °C,-31.9 kcal/mol
GATCGAAACTTCGATC ((((((....)))))),53.5 °C,-33.9 kcal/mol
GATCGTGTGCACGATC ((((((....)))))),59.9 °C,-39.3 kcal/mol
GCTAATCCGAAAGGAAGC (((..(((....)))))),33.1 °C,-16.5 kcal/mol
GCACGCGAAAGCGCTGC ((((((....))).))),62.4 °C,-18.4 kcal/mol
GCTAAGACGAAAGTCAGC (((..(((....)))))),44.3 °C,-20.4 kcal/mol
GCCTACGGAAACACAGGC ((((..(....)..)))),34.6 °C,-23.3 kcal/mol
GCACACACGAAAGTGTGC (((..(((....)))))),57.7 °C,-11.6 kcal/mol
GGTTTGGGAAACCAAATC (.(((((....))))).),44.5 °C,-31.1 kcal/mol
GATCCCGCTTGGGATC ((((((....)))))),59.5 °C,-46.9 kcal/mol
GCGCGCGAAAGCGCTCGC ((((((....)))..))),59.4 °C,-10.5 kcal/mol
GGGAATGAAAATTCCC ((((((....)))))),56 °C,-40.6 kcal/mol
GATCGACGGATCGATC ((((((....)))))),51.1 °C,-29 kcal/mol
GATCGACTTATCGATC ((((((....)))))),51 °C,-44.6 kcal/mol
